Laboratory results: ChEMBL document CHEMBL1146867, “Novel antibacterial class: a series of tetracyclic derivatives” (J Med Chem, 2006)
Values after ≈ are worked out from the molar mass of the structure shown.

Tests used:
Type in all cases: functional
[1] = test system: Streptococcus pneumoniae; experiment: Antibacterial activity against quinolone-susceptible Streptococcus pneumoniae ATCC 6303
Summary of the method: (§1)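 MICs were determined by broth microdilution following the National Committee for Clinical Laboratory Standards method for aerobically growing bacteria.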

[2] = test system: Haemophilus influenzae; experiment: Antibacterial activity against quinolone-susceptible Haemophilus influenzae 1435; summary of the method: as §1
[3] = test system: Streptococcus pneumoniae; experiment: Antibacterial activity against quinolone-resistant Streptococcus pneumoniae ATCC 7257
Summary of the method: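 MIC by broth microdilution following National Committee for Clinical Laboratory Standards methods for dilution susceptibility testing of aerobically growing bacteria, against the quinolone-resistant S. pneumoniae strain 7257.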

[4] = test system: Streptococcus pneumoniae; experiment: Inhibition on Streptococcus pneumoniae translation by uncoupled translation assay
Summary of the method: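 The assay was cell-free and translation-only (uncoupled), using S. pneumoniae material. Dried test compound was mixed with S30 extract, luciferase-encoding mRNA and a complete amino acid mix. The mix was incubated to allow translation, and the reaction was stopped with kanamycin. Luciferin reagent was then added, and read-out was by flash luminescence. Results are given as IC50.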

[5] = test system: JIYOYE; experiment: Cytotoxicity against human B cells by Jijoye assay; settings: read-out: LD50 (the source's name)
[6] = test system: Streptococcus pneumoniae; experiment: Inhibition on Streptococcus pneumoniae translation by transcription/translation coupled assay

O=C(O)c1cnc2nc3c(cc2c1O)NC(=O)[C@@H]1CCCN31
MIC [1]: > 64 µg/mL
MIC [2]: > 64 µg/mL
MIC [3]: > 64 µg/mL
IC50 [4]: 22 µM
CC50 [5]: > 100 µg/mL

COc1ccc(Cn2cc(C(=O)O)c(=O)c3cc4c(nc32)N2CCC[C@H]2CO4)c(OC)c1
MIC [1]: > 64 µg/mL
MIC [2]: > 64 µg/mL
MIC [3]: 32 µg/mL (≈ 73.2 µM)
IC50 [4]: 57 µM
CC50 [5]: 12 µg/mL (≈ 27.4 µM)

O=C(O)c1cnc2nc3c(cc2c1O)OCCN3
MIC [1]: > 64 µg/mL
MIC [2]: 32 µg/mL (≈ 129 µM)
MIC [3]: > 64 µg/mL
IC50 [4]: 100 µM
CC50 [5]: > 100 µg/mL

O=C(O)c1cnc2nc3c(cc2c1O)OC[C@@H]1CCN31
MIC [1]: 16 µg/mL (≈ 58.6 µM)
MIC [2]: 8 µg/mL (≈ 29.3 µM)
MIC [3]: 2 µg/mL (≈ 7.32 µM)
IC50 [4]: 7.5 µM
CC50 [5]: > 100 µg/mL

CC12CCCN1c1nc3ncc(C(=O)O)c(O)c3cc1OC2 (stereo unspecified)
MIC [1]: > 64 µg/mL
MIC [2]: 32 µg/mL (≈ 106 µM)
MIC [3]: 32 µg/mL (≈ 106 µM)
IC50 [4]: 107 µM
CC50 [5]: > 100 µg/mL

C=CCC12CCCN1c1nc3ncc(C(=O)O)c(O)c3cc1OC2 (stereo unspecified)
MIC [1]: > 64 µg/mL
MIC [2]: > 64 µg/mL
MIC [3]: > 64 µg/mL
IC50 [4]: > 300 µM
CC50 [5]: > 100 µg/mL

O=C(O)c1cnc2nc(N3CCC[C@@H]3CO)c(F)cc2c1O
MIC [1]: > 64 µg/mL
IC50 [6]: 75 µM
MIC [2]: > 64 µg/mL
MIC [3]: > 64 µg/mL
CC50 [5]: > 100 µg/mL

C=CC[C@H]1Oc2cc3c(O)c(C(=O)O)cnc3nc2N2CCC[C@@H]12
MIC [1]: > 64 µg/mL
MIC [2]: > 64 µg/mL
MIC [3]: > 64 µg/mL
IC50 [4]: > 300 µM
CC50 [5]: > 100 µg/mL

O=C(O)c1cnc2cc(N3CCNCC3)c(F)cc2c1O
MIC [1]: > 64 µg/mL
MIC [3]: > 64 µg/mL
IC50 [4]: 141 µM

C[C@H]1Oc2cc3c(O)c(C(=O)O)cnc3nc2N2CCCC12 (single isomer, unassigned)
MIC [1]: 64 µg/mL (≈ 212 µM)
MIC [2]: 64 µg/mL (≈ 212 µM)
MIC [3]: 32 µg/mL (≈ 106 µM)
IC50 [4]: 125 µM
CC50 [5]: > 100 µg/mL

CCN1CCOc2cc3c(O)c(C(=O)O)cnc3nc21
MIC [1]: > 64 µg/mL
MIC [2]: 64 µg/mL (≈ 233 µM)
MIC [3]: 32 µg/mL (≈ 116 µM)
IC50 [4]: 84 µM
CC50 [5]: > 100 µg/mL

O=C(O)c1cnc2nc3c(cc2c1O)OCC1CCCCN31 (stereo unspecified)
MIC [1]: > 64 µg/mL
MIC [2]: 8 µg/mL (≈ 26.6 µM)
MIC [3]: 16 µg/mL (≈ 53.1 µM)
IC50 [4]: 63 µM
CC50 [5]: > 100 µg/mL

O=C(O)c1cnc2nc3c(cc2c1O)OC[C@@H]1C[C@@H](O)CN31
MIC [1]: 64 µg/mL (≈ 211 µM)
MIC [2]: 16 µg/mL (≈ 52.8 µM)
MIC [3]: 16 µg/mL (≈ 52.8 µM)
IC50 [4]: 6.9 µM
CC50 [5]: > 100 µg/mL

CC(=O)N1C[C@@H]2CCCN2c2nc3ncc(C(=O)O)c(O)c3cc21
MIC [1]: 16 µg/mL (≈ 48.7 µM)
MIC [2]: 4 µg/mL (≈ 12.2 µM)
IC50 [4]: 7 µM
